# Only some compounds are listed: those with a hit (about 2.3% of all), similar ones and a draw of the others.
# TRPC4 block: blocks the mouse TRPC4 cation channel; Q9QUQ5; HEK293 TRPC4beta/mu-opioid, DAMGO-evoked Fluo4 calcium flux; hits give low values; B-score at 10 µM; 300,000 compounds, 0.39% hits; AID 2247;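 active = B-score over 3 SD under the library average, no early fluorescence shift, positive overall ratio signal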
#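 Signal: kinetic Fluo4 fluorescence imaging of calcium influx. Material: stable TRPC4beta/mu-opioid receptor HEK293 cells. Probe or stimulus: DAMGO in two steps, submaximal then maximal.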
# TRPC6 inh: blocks the mouse TRPC6 cation channel. Q61143. HEK293-TRPC6, membrane potential dye, ACh-evoked depolarization; hits give low values. B-score at 10 µM. 310,000 compounds, 1.1% hits;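 active = B-score under library mean minus 3 SD, initial fluorescence not abnormally high, positive integrated signal ratio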;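 also: B-score derived from integrated fluorescence ratio over the kinetic read; more negative B-score means stronger inhibition of depolarization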
# TRPC6 activator: activates the mouse TRPC6 cation channel | B-score at 10 µM | Q61143 | 310,000 compounds, 0.13% hits | HEK293-TRPC6 membrane potential dye fluorescence; hits give high values | AID 2550;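 active = B-score of the integrated fluorescence ratio above library mean plus 3 SD, and starting fluorescence ratio within library mean plus 5 SD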;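 also: higher score means more depolarization so channel activation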
# TRPC4 act: TRPC4 (mouse) channel activation. HEK293 TRPC4beta/mu-opioid, Fluo4 calcium fluorescence; hits give high values. AID 2237. Q9QUQ5. B-score at 10 µM. 310,000 compounds, 0.49% hits;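 active = B-score above 5 SD of library B-scores, and initial fluorescence ratio not above library mean plus 5 SD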;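 also: positive B-score marks a calcium rise read as TRPC4 activation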
#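 System – HEK293 cells stably co-expressing mouse TRPC4beta and mu-opioid receptor · Signal – Fluo4 calcium-sensitive dye fluorescence, kinetic, 1 Hz baseline · Benchmarks – buffer (low) and maximal DAMGO (high) · Read-out – B score of integrated fluorescence ratio per well · Incubation – dye loading 45 min room temperature, 110 s kinetic read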
# TRPC4 PAM: allosteric potentiators of mouse TRPC4 channel; B-score at 10 µM; AID 2227; HEK293 TRPC4beta/mu-opioid, DAMGO EC20, Fluo-4 Ca2+ flux; hits give high values; 310,000 compounds, 0.42% hits;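 active = B-score of calcium response area above 5 SD of library B-scores, with initial fluorescence ratio within 5 SD of library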;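 also: B-score of integrated fluorescence ratio over time as area under calcium response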
# TRPC4 sel inh 2: second check of whether TRPC6 inhibitors also affect mouse TRPC4. shares compounds with TRPC6 inh. HEK293 TRPC4/MOR, membrane potential dye fluorescence; channel activated by saturating DAMGO dose. inhibition, % at 10 µM. 920 compounds, 42% hits. AID 2776;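 active = compounds whose fluorescence signal differed from control wells by over 3 SD, either direction, in both duplicate plates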
# TRPC4 spec: mouse TRPC4 off-target activity of TRPC6 inhibitors | shares compounds with TRPC6 inh | HEK293 TRPC4/mu-opioid, membrane potential fluorescence | activity change, negative = inhibition, % at 10 µM | 920 compounds, 61% hits | AID 2777;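 active = rise or fall in signal beyond 3 SD of buffer-only wells in both replicate plates, either sign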;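 also: integrated kinetic ratio of fluorescence range over baseline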
# HEK293 MPD ctr 2-1: second counter-screen for TRPC6 inhibitors: parental HEK293 cells; shares compounds with TRPC6 inh; parental HEK293 membrane potential dye fluorescence; maximal acetylcholine challenge after compound addition; signal change vs control, % at 10 µM; 920 compounds, 31% hits; AID 2779;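 active = membrane potential signal moving either way by over 3 SD of the maximum-effect control, in both duplicate plates, meaning non-specific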
# HEK293 MPD ctr-1: checks TRPC6 inhibitor effects in parental HEK293 cells; shares compounds with TRPC6 inh; AID 2780; membrane potential signal change, % at 10 µM; 920 compounds, 60% hits; parental HEK293 membrane potential dye fluorescence;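 active = membrane potential signal shifting up or down by more than 3 SD of buffer-only wells, on both duplicate plates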
# HEK293 MPD ctr-2: counter-screen for TRPC6 modulators: effect in parental HEK293 cells. shares compounds with TRPC6 inh. membrane potential dye fluorescence. membrane potential signal change, % at 10 µM. 2,400 compounds, 51% hits. AID 488924;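 active = membrane potential signal moves up or down beyond 5 SD from buffer-only wells, on both duplicate plates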
# HEK293 MPD ctr 2-2: second counter-screen for TRPC6 modulators: effect in parental HEK293 cells. 2,400 compounds, 14% hits. membrane potential dye fluorescence; after compound, maximal acetylcholine stimulation. inhibition, % at 10 µM. shares compounds with TRPC6 inh;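 active = membrane potential signal drops by more than 5 SD from the mean control signal, in both duplicate plates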;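 also: plate controls were acetylcholine ECmax control wells for no effect and buffer only wells for full effect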
# TRPC4 ctr mod: tests whether TRPC6 modulators also affect mouse TRPC4; shares compounds with TRPC6 inh; HEK293 TRPC4/mu-opioid, membrane potential fluorescence; percent change from control (negative = decrease, positive = increase), % at 10 µM; 2,400 compounds, 69% hits; AID 488927;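 active = membrane potential signal moved up or down beyond 5 SD of buffer control wells, in both duplicate plates, actives on both sides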;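 also: plate controls were assay buffer wells for no effect and DAMGO maximal-effect wells for full effect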
# TRPC4 ctr inh 2: mouse TRPC4 off-target activity of TRPC6 modulators, second screen. shares compounds with TRPC6 inh. HEK293 TRPC4/mu-opioid, membrane potential dye fluorescence; stimulated with maximal-effect DAMGO. inhibition, % at 10 µM. 2,400 compounds, 55% hits. AID 488928;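 active = drop in membrane potential signal beyond 5 SD of the control wells in both duplicate plates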;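 also: TRPC4 counter screen for TRPC6 hits run under conditions tuned for TRPC6 not TRPC4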
# TRPC6 block conf: confirmation of mouse TRPC6 inhibitors | AID 488960 | shares compounds with TRPC6 inh | 3,300 compounds, 43% hits | HEK293-TRPC6, membrane potential dye, ACh-evoked depolarization | inhibition, % at 10 µM;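 active = fluorescence ratio falls more than 5 SD below the full-stimulation control mean, in both duplicate runs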;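 also: integrated fluorescence ratio of peak minus minimum over baseline after agonist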
# TRPC6 act confirm: confirmation of mouse TRPC6 activators. AID 488961. HEK293-TRPC6 membrane potential dye fluorescence, FDSS. 2,800 compounds, 11% hits. activation, % at 10 µM. shares compounds with TRPC6 inh;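 active = ratio signal rise beyond 5 SD above unstimulated control wells' mean, seen in both duplicate runs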;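 also: plate controls were buffer EC0 wells for no effect and acetylcholine ECmax response for full effect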
# Numbers without * were called inactive; i = inactive; . = no result given.
SMILES,TRPC4 block,TRPC6 inh,TRPC6 activator,TRPC4 act,TRPC4 PAM,HEK293 MPD ctr-2,HEK293 MPD ctr 2-2,TRPC4 ctr mod,TRPC4 ctr inh 2,TRPC6 block conf,TRPC6 act confirm,others
CCOc1ccc(OCCC(=O)OCC(=O)N2CCN(S(=O)(=O)c3ccc(Cl)cc3)CC2)cc1,i,i,i,i,i,.,.,.,.,.,.,
Cc1ccc(S(=O)(=O)N2CC(C)N(C(=O)N3CCOCC3)C2C)cc1 (stereo not given),i,i,i,i,i,.,.,.,.,.,.,
C=CCOC(=O)C1=C(C)N(C)C(=O)NC1c1cc2c(cc1Br)OCO2 (stereo not given),i,-5.4*,i,i,i,i,i,i,i,i,i,
O=C(NCc1ccccc1)C12CN(Cc3ccccc3)CC1C(c1cccc([N+](=O)[O-])c1)=NO2 (stereo not given),i,i,i,i,i,.,.,.,.,.,.,
Cc1cccc(C)c1NC(=O)C1CCCN1C(=O)Nc1cccc(F)c1 (stereo not given),i,i,i,i,i,.,.,.,.,.,.,
CCCCCOc1ccc(CSC(=N)N)cc1[N+](=O)[O-],i,-7.61*,i,i,i,.,.,.,.,80.2%*,i,TRPC4 sel inh 2=45.5%*;TRPC4 spec=i;HEK293 MPD ctr 2-1=i;HEK293 MPD ctr-1=-130.0%*
CC(C)(C)c1ccc(OC(=O)CN2C(=O)C3C4CCC(C4)C3C2=O)cc1 (stereo not given),i,-5.86*,i,i,i,i,i,i,i,i,i,
CCn1cc(C(=O)OCc2ccc(F)cc2)c(=O)c2ccc(C)nc21,i,-10*,i,i,i,-340.0%*,83.5%*,-52.5%*,65.0%*,63.5%*,i,
COC(=O)C1CN(C(=O)COc2cccc(C)c2C)c2ccccc2O1 (stereo not given),i,-5.97*,i,i,i,98.0%*,i,14.0%*,i,i,i,
COCCn1c(-c2ccc3ccccc3c2)nc2c1c(=O)[nH]c(=O)n2CC(C)C,i,i,i,i,i,.,.,.,.,.,.,
Cc1cc(N2CCCC2)nc2ccc(NC(=S)NCCCOC(C)C)cc12,i,-7.13*,i,i,i,-126.5%*,i,-22.0%*,46.0%*,42.0%*,i,
COC(=O)c1c(C)oc(C)c1S(=O)(=O)NC(c1ccccc1)c1ccccc1,i,i,i,i,i,.,.,.,.,.,.,
O=C(COC(=O)CNC(=O)c1cccc([N+](=O)[O-])c1)NCc1ccco1,i,i,i,i,i,.,.,.,.,.,.,
OCCN(CC#CCC(O)(c1ccccc1)C1CCCC1)CCO (stereo not given),i,i,i,i,i,.,.,.,.,.,.,
CN(C)CCN(C(=O)C1=COCCO1)c1nc2ccc(F)cc2s1,i,-6.96*,i,i,i,-139.0%*,i,-30.0%*,39.5%*,i,i,

# Bioassay records from PubChem.
